Common to all, as to assay type: functional
In assay [1] the test system is Escherichia coli. Put plainly: Antibacterial activity against Escherichia coli IH3080 assessed as reduction in bacterial count at 2 ug/ml using 2 day old compound stock solution. More on the design: scale not given: the % may be the effect or the level left.
The next assay concerns Serratia marcescens. Put plainly: Antibacterial activity against Serratia marcescens ATCC 8100 by CLSI M7-A7 agar dilution method. An outline of the steps: (§1)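 Agar dilution on Mueller-Hinton agar with test substance at 0.25 to 32 μg/ml in twofold steps. Spots of about 10^4 CFU applied with a multipoint inoculator.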
Assay [2] relates to Enterobacter cloacae. Nature of the assay: Antibacterial activity against Enterobacter cloacae by CLSI M7-A7 agar dilution method.
Assay [3] deals with Escherichia coli. Nature of the assay: Antibacterial activity against Escherichia coli IH3080 assessed as growth inhibition at 10 ug after 18 hrs by […] in presence of 1 ug/ml rifampin.
Assay [4] relates to Escherichia coli. Put plainly: Antibacterial activity against Escherichia coli IH3080 assessed as growth inhibition at 10 ug after 18 hrs by […].
The subject of assay [5] is Klebsiella oxytoca. Put plainly: Antibacterial activity against Klebsiella oxytoca CCUG51683 by CLSI M7-A7 agar dilution method. An outline of the steps: as §1
The test system of assay [6] is Enterobacter cloacae. Put plainly: Antibacterial activity against Enterobacter cloacae CCUG52947 by CLSI M7-A7 agar dilution method.
The subject of assay [7] is Klebsiella pneumoniae. Nature of the assay: Antibacterial activity against Klebsiella pneumoniae by CLSI M7-A7 agar dilution method. An outline of the steps:
as §1

For another assay, the system named is Pseudomonas aeruginosa. Put plainly: Antibacterial activity against Pseudomonas aeruginosa ATCC 27853 by CLSI M7-A7 agar dilution method. An outline of the steps: as §1
The subject of another assay is Candida albicans. Nature of the assay: Antibacterial activity against Candida albicans ATCC 28366 by CLSI M7-A7 agar dilution method.
Assay [8] concerns Escherichia coli. Nature of the assay: Antibacterial activity against Escherichia coli ATCC […] by CLSI M7-A7 agar dilution method.
Another assay deals with Staphylococcus aureus. Put plainly: Antibacterial activity against Staphylococcus aureus ATCC 25923 by CLSI M7-A7 agar dilution method. An outline of the steps: as §1
Assay [9] concerns Klebsiella pneumoniae. Nature of the assay: Antibacterial activity against Klebsiella pneumoniae CCUG45421 by CLSI M7-A7 agar dilution method. An outline of the steps: as §1
The test system of assay [10] is Escherichia coli. Put plainly: Antibacterial activity against Escherichia coli IH3080 by CLSI M7-A7 agar dilution method.
In assay [11] the test system is Acinetobacter baumannii. Put plainly: Antibacterial activity against Acinetobacter baumannii ATCC 19606 by CLSI M7-A7 agar dilution method.
Assay [12] concerns Klebsiella oxytoca. Put plainly: Antibacterial activity against Klebsiella oxytoca ATCC 13182 by CLSI M7-A7 agar dilution method. An outline of the steps:
as §1

The subject of assay [13] is Escherichia coli. Put plainly: Antibacterial activity against Escherichia coli SC 9252 by CLSI M7-A7 agar dilution method.
For assay [14], the system named is Escherichia coli. Put plainly: Antibacterial activity against Escherichia coli SC 9253 by CLSI M7-A7 agar dilution method. An outline of the steps:
as §1

For assay [15], the system named is Escherichia coli. Put plainly: Antibacterial activity against Escherichia coli by CLSI M7-A7 agar dilution method. An outline of the steps: as §1
The test system of assay [16] is Enterobacter cloacae. Put plainly: Antibacterial activity against Enterobacter cloacae ATCC 23355 by CLSI M7-A7 agar dilution method.
For a further assay, the system named is Citrobacter freundii. Put plainly: Antibacterial activity against Citrobacter freundii ATCC 8090 by CLSI M7-A7 agar dilution method.
In assay [17] the test system is Acinetobacter baumannii. Nature of the assay: Antibacterial activity against Acinetobacter baumannii by CLSI M7-A7 agar dilution method.

Converted amounts (≈) assume the structure as drawn.

Take `CCCCCCCC(=O)N[C@H](C(=O)N[C@H](CO)C(=O)N[C@H]1CCNC(=O)[C@H]([C@@H](C)O)NC(=O)[C@H](CCN)NC(=O)[C@H](CCN)NC(=O)[C@H](CC(C)C)NC(=O)[C@@H](Cc2ccccc2)NC(=O)[C@H](CCN)NC1=O)[C@@H](C)O.CS(=O)(=O)[O-].[Na+]`: the Activity in the assay on Escherichia coli [1] was found to be 90%.
Regarding `CCCCCCCC(=O)N[C@H](C(=O)N[C@H](CO)C(=O)N[C@H]1CCNC(=O)[C@H]([C@@H](C)O)NC(=O)[C@H](CCN)NC(=O)[C@H](CCN)NC(=O)[C@H](CC(C)C)NC(=O)[C@@H](Cc2ccccc2)NC(=O)[C@H](CCN)NC1=O)[C@@H](C)O`, the minimal inhibitory concentration (MIC) in the assay with Serratia marcescens was above 32 µg/mL; against Enterobacter cloacae [2] it was 2 µg/mL (≈ 1.86 µM); with Klebsiella oxytoca [5], 2 µg/mL (≈ 1.86 µM); in the assay with Enterobacter cloacae [6], 2 µg/mL (≈ 1.86 µM); in the assay on Klebsiella pneumoniae [7] it was 1 µg/mL (≈ 0.929 µM); against Pseudomonas aeruginosa, 8 µg/mL (≈ 7.43 µM). The MIC is above 32 µg/mL against Candida albicans; 1 µg/mL (≈ 0.929 µM) against Escherichia coli [8]; above 32 µg/mL against Staphylococcus aureus; 4 µg/mL (≈ 3.72 µM) in the assay on Klebsiella pneumoniae [9]; 1 µg/mL (≈ 0.929 µM) with Escherichia coli [10]; 8 µg/mL (≈ 7.43 µM) in the assay with Acinetobacter baumannii [11]. For the same compound, the MIC in the assay on Klebsiella oxytoca [12] was 2 µg/mL (≈ 1.86 µM); in the assay on Escherichia coli [13] it was 32 µg/mL (≈ 29.7 µM); against Escherichia coli [14] it was above 32 µg/mL; in the assay with Escherichia coli [15], 0.5 µg/mL (≈ 0.465 µM); against Enterobacter cloacae [16], 2 µg/mL (≈ 1.86 µM); with Citrobacter freundii, 2 µg/mL (≈ 1.86 µM). For the same compound, inhibition of growth against Acinetobacter baumannii [17] (MIC) required 4 µg/mL (≈ 3.72 µM). In addition, the “inhibition zone (IZ)” value in the assay with Escherichia coli [3] turned out to be 214 mm2; in the assay with Escherichia coli [4], 171 mm2. In the assay on Escherichia coli [1], the Activity came to 98%.

(Values after ChEMBL document CHEMBL1671867, “Novel polymyxin derivatives carrying only three positive charges are effective antibacterial agents” (Antimicrob Agents Chemother, 2008).)
